Assay results from publication PMC10907882 (Pharmacology Research & Perspectives, 2024).

Columns and labels:
[1] = twice‐daily dosing for 2 weeks; healthy elderly and patients with mild to moderate Alzheimer's disease; cited from earlier work
human calpain‐1 = molecular target: T1, human calpain‐1 (Homo sapiens, UniProt P07384); assay: In vitro calpain assay; assay type: biochemical; settings: read-out: K i for human calpain‐1; purified human calpain‐1; means ± SEM of three experiments or single experiment
T1 sequence (P07384 1-714): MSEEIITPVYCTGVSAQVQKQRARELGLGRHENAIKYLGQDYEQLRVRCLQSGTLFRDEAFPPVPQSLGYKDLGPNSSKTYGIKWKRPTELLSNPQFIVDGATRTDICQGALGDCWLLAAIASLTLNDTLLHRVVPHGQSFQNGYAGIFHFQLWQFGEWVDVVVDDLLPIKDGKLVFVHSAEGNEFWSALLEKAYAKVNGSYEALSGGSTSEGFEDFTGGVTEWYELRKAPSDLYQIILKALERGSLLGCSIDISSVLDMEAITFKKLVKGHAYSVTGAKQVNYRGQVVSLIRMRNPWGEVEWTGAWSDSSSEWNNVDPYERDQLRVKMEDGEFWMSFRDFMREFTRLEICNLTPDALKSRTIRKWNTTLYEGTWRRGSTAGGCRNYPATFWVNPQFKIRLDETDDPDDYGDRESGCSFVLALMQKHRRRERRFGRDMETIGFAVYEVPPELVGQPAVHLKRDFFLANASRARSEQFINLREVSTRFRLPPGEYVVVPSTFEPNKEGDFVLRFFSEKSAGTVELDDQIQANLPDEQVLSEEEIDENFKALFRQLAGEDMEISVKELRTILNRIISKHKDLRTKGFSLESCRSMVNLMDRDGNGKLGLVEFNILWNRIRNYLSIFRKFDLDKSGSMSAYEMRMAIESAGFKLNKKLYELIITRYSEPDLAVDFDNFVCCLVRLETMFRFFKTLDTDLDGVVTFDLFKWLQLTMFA
T1 sequence (P04632 1-268 partner): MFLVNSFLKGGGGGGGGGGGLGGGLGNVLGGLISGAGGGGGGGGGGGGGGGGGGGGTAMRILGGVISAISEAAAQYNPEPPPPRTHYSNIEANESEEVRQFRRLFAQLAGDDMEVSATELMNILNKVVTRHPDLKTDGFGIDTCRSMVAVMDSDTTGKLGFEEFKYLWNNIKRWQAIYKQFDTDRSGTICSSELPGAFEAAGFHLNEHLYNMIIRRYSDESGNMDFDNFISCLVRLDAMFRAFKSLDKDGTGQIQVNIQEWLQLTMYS
In short: (§1)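 Enzymes were purified human erythrocyte calpain-1 (8 μg) or bacterially expressed recombinant human calpain-2. Buffer was 60 mM imidazole-HCl pH 7.3 with 5 mM CaCl₂, 5 mM cysteine, 2.5 mM β-mercaptoethanol, 0.5 mM Suc-Leu-Tyr-AMC and test compound (0–20 μM). Reactions were started with enzyme and run at 30°C for 15 min, reading AMC fluorescence (380/450 nm) every 30 s. IC50 came from sigmoidal fits of linear rates; Ki from mean IC50 assuming competitive binding.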

rec human calpain‐2 = molecular target: T2, rec human calpain‐2 (Homo sapiens, UniProt P17655); assay: In vitro calpain assay; assay type: biochemical
T2 sequence (P17655 1-700): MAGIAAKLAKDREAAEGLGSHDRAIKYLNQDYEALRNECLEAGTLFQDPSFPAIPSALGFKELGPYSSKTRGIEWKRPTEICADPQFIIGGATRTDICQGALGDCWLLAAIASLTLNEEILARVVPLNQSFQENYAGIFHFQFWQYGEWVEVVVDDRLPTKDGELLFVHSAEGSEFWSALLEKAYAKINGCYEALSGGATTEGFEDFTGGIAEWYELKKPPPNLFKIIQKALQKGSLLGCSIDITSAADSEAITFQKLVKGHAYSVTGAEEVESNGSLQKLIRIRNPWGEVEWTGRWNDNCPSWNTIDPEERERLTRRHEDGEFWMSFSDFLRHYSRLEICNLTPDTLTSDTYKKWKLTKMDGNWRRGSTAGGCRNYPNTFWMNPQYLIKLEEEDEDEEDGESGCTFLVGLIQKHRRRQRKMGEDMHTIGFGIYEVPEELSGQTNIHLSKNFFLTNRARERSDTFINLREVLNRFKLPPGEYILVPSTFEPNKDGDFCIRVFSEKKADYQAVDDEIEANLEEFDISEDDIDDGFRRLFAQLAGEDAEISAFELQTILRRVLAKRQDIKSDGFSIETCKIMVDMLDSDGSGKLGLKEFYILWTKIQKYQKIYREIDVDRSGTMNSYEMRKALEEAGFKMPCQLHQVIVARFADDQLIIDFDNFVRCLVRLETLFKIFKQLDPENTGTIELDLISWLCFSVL
In short: as §1

mouse calpain‐1 = molecular target: T3, mouse calpain‐1 (Mus musculus, UniProt O35350); assay: Ex‐vivo calpain assay, mouse pons‐cerebellum membrane fractions, 20 μM calcium; assay type: biochemical; settings: read-out: IC50 for mouse calpain‐1, endogenous brain calpain‐1, membrane fractions
T3 sequence (O35350 1-713): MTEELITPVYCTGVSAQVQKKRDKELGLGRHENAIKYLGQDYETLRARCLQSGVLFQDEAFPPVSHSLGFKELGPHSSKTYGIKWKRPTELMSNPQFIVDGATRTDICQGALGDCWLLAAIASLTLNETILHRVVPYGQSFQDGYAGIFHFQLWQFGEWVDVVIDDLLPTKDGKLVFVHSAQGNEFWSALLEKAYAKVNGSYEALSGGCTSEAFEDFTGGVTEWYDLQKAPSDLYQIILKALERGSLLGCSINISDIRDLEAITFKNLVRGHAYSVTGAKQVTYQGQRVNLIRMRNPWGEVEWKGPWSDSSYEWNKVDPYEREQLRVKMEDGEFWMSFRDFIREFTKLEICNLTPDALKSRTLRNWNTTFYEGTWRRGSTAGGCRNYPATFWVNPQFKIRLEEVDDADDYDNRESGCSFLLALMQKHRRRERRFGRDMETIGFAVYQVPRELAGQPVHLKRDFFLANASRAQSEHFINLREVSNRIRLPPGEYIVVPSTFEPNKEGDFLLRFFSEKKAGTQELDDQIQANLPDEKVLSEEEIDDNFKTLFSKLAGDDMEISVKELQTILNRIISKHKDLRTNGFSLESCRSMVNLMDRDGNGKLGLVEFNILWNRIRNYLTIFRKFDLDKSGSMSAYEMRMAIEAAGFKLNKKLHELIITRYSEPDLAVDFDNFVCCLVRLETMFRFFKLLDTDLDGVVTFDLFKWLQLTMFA
T3 sequence (O88456 1-268 partner): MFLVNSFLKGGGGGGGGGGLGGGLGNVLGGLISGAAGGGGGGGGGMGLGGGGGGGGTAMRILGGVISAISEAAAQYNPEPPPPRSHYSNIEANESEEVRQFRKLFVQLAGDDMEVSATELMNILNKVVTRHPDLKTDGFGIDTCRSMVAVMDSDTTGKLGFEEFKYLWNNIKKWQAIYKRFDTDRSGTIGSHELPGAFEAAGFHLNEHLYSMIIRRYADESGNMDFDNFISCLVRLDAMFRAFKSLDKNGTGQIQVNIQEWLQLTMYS
In short: (§2)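 Membrane fractions from mouse pons-cerebellum were resuspended in 60 mM imidazole-HCl pH 7.3 with 5 mM cysteine and 2.5 mM β-mercaptoethanol and exposed to test compound concentrations. Calpain-1 was assayed in wild-type membranes with 20 μM calcium. Calpain-2 was assayed in calpain-1 knockout membranes with 2 mM calcium. Substrate was Suc-Leu-Tyr-AMC (0.5 mM). Two experiments.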

mouse calpain‐2 = molecular target: T4, mouse calpain‐2 (Mus musculus, UniProt O08529); assay: Ex‐vivo calpain assay, mouse pons‐cerebellum membrane fractions, 2 mM calcium; assay type: biochemical; settings: mouse brain enzymes
T4 sequence (O08529 1-700): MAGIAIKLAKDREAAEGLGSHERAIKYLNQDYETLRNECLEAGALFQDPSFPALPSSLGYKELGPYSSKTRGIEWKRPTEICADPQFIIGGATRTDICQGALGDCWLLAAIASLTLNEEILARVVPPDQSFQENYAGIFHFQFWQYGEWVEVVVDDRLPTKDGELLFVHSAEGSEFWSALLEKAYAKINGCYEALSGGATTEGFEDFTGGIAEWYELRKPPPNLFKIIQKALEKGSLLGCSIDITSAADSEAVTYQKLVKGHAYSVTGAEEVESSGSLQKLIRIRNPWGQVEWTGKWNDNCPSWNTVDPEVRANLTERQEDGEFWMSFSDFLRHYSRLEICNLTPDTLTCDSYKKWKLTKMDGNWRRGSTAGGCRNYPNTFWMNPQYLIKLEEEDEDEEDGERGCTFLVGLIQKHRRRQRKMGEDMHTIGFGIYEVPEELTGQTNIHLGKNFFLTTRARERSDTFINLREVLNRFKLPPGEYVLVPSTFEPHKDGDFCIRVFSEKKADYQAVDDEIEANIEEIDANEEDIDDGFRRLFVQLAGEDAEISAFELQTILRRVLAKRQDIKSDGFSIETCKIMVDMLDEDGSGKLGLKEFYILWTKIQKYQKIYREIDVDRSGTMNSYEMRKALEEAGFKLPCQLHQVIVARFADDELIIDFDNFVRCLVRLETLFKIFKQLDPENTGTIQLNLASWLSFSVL
T4 sequence (O88456 1-268 partner): T3 sequence (O88456 1-268 partner)
In short: as §2

calpain‐2 = settings: reported; cited from earlier work

Compound	adverse effects in Phase I [1]	Ki (human calpain‐1) [nM]	Ratio 1/2 (K i calpain‐1 / calpain‐2) (rec human calpain‐2; human enzymes)	Ki (rec human calpain‐2; read-out: K i for rec human calpain‐2, recombinant human calpain‐2, means ± SEM of three experiments or single experiment) [nM]	IC50 (mouse calpain‐1) [nM]	Ratio 1/2 (IC50 calpain‐1 / calpain‐2) (mouse calpain‐2)	difference in K i values for calpain‐2 vs calpain‐1 (calpain‐2) [fold]
O=C(NC1CC1)C(=O)C(Cc1ccccc1)NC(=O)[C@H]1CCC(=O)N1Cc1ccccc1 (stereo partly shown) [ABT‐957]	did not result in significant adverse effects	–	–	–	–	–	–
CCC(NC(=O)[C@H](CC(C)C)NC(=O)OCc1ccccc1)C(=O)C(=O)NCc1cc(OC)cc(OC)c1 (stereo partly shown) [Compound C2I, Z‐Leu‐Abu‐CONH‐CH2‐C6H3(3,5‐(OMe)2)]	–	124 ± 6	2.3	55 ± 7	1130	26	100
